ChEMBL document CHEMBL1146177, “Total synthesis and biological evaluation of viscolin, a 1,3-diphenylpropane as a novel potent anti-inflammatory agent” (Bioorg Med Chem Lett, 2006)

Experiments:
BV-2 [1] = assay: Inhibition of LPS-induced TNFalpha production in mouse BV2 cells measured as mean channel fluorescence at 25 uM
[2] = Inhibition of fMLP-induced ROS production in human leukocytes at 25 uM; assay type: functional; details: Leukocyte
[3] = Inhibition of PMA-induced ROS production in human leukocytes at 25 uM; assay type: functional; details: Leukocyte
BV-2 [4] = assay: Inhibition of NOS-dependent nitric oxide production in mouse BV2 cells; assay type: functional, cell-based
How it was run: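 Murine BV2 microglial cells. NOX activity was read as ROS production and NOS activity as NO production. DPI (NOX inhibitor) and L-NAME (NOS inhibitor) served as positive controls. IC50 is the mean ± SEM of 5–6 experiments on different days with cells from different passages.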

CD4+ve Th [5] = assay: Inhibition of PMA plus ionomycin-induced IL2 production in human CD4+ Th cells measured as mean channel fluorescence at 25 uM; assay type: functional
How it was run: (§1)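 Human leukocytes were stimulated with PMA plus ionomycin. IL-2 (CD4+ Th cells) and IFN-γ (CD8+ cells) were measured by intracellular cytokine staining and read as mean channel fluorescence. Significance was tested against activator alone (P<0.05).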

[6] = Cytotoxicity against microglial cells at 5 uM; details: mouse, microglia
CD4+ve Th [7] = assay: Inhibition of PMA plus ionomycin-induced IL2 production in human CD4+ Th cells measured as mean channel fluorescence at 5 uM; assay type: functional
How it was run: as §1

[8] = Cytotoxicity against microglial cells at 10 uM; details: mouse, microglia
[9] = Inhibition of PMA plus ionomycin-induced IFN-gamma production in human CD8+ leukocytes measured as mean channel fluorescence at 5 uM; assay type: functional
How it was run: as §1

[10] = Inhibition of PMA plus ionomycin-induced IFN-gamma production in human CD8+ leukocytes measured as mean channel fluorescence at 25 uM; assay type: functional
How it was run: as §1

[11] = Cytotoxicity against microglial cells at 25 uM; details: mouse, microglia
BV-2 [12] = assay: Inhibition of LPS-induced TNFalpha production in mouse BV2 cells measured as mean channel fluorescence at 5 uM
BV-2 [13] = assay: Inhibition of NADPH oxidase-dependent reactive oxygen species production in mouse BV2 cells
[14] = Inhibition of PMA-induced ROS production in human mononuclear leukocytes; assay type: functional, cell-based
How it was run: (§2)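 Peripheral human neutrophils (PMN) or mononuclear cells (MNC) were stimulated with PMA (a PKC activator) or fMLP to induce ROS. IC50 is the mean ± SEM of 3–5 experiments on different days with cells from different donors.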

[15] = Inhibition of PMA-induced ROS production in human PMN; assay type: functional
How it was run: as §2

[16] = Inhibition of fMLP-induced ROS production in human mononuclear leukocytes; assay type: functional, cell-based
How it was run: as §2

[17] = Inhibition of fMLP-induced ROS production in human PMN; assay type: functional
How it was run: as §2

[18] = DPPH radical scavenging activity; assay type: functional
[19] = molecular target: T1, Protein kinase C (PKC) (Homo sapiens) (UniProt O94806+P41743+P17252+P05129+Q05655+P05771+Q05513+Q02156+P24723+Q15139+Q04759); assay: Inhibition of PKC in human peripheral leucocytes at 5 uM by ELISA; assay type: cell-based
How it was run: (§3)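 Protein kinase activity in human leukocytes is expressed as % inhibition relative to drug-free samples (taken as 100%). Values are the mean ± SEM of 3 experiments on different days with cells from different donors.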

[20] = Inhibition of fMLP-induced calcium mobilisation in human peripheral leukocytes at 5 uM; assay type: functional
How it was run: (§4)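 Human leukocytes were preloaded with Fura-2, and intracellular Ca2+ rise was followed after fMLP stimulation. Inhibition is expressed as % of the calcium increment in drug-free samples (taken as 100%). Values are the mean ± SEM of 3 experiments on different days with different donors.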

[21] = molecular target: T1, Protein kinase C (PKC) (Homo sapiens); assay: Inhibition of PKC at 25 uM by ELISA; assay type: protein assay
How it was run: as §3

[22] = Inhibition of fMLP-induced calcium mobilisation in human peripheral leukocytes at 25 uM; assay type: functional
How it was run: as §4

| IC50 (BV-2 [4]) [µM] | SMILES | Activity (BV-2 [1]) | Activity (CD4+ve Th [5]) | Activity [6] [%] | Activity (CD4+ve Th [7]) | Activity [8] [%] | Activity [9] | Activity [10] | Activity [11] [%] | Activity (BV-2 [12]) | further results |
| --- | --- | --- | --- | --- | --- | --- | --- | --- | --- | --- | --- |
| 20 | COc1cc(CCCc2c(OC)cc(OCc3ccccc3)c(OC)c2OC)ccc1OCc1ccccc1 | 154 | 102 | 14.6 | 100 | 8.9 | 59 | 65 | 9.6 | 164 | inhibition at 25 µM [2]: 37%; inhibition at 25 µM [3]: 20% |
| 19 | COc1cc(C/C=C/c2c(OC)cc(OCc3ccccc3)c(OC)c2OC)ccc1OCc1ccccc1 | 155 | 103 | 8.6 | 101 | 8.1 | 60 | 65 | 10 | 164 | inhibition at 25 µM [2]: 37%; inhibition at 25 µM [3]: 20% |
| 24 | COc1cc(CCCc2c(OC)cc(O)c(OC)c2OC)ccc1O [VISCOLIN] | 121 | 112 | 9.6 | 99 | 8.9 | 72 | 67 | 14.6 | 155 | inhibition [19]: 34.4%; IC50 (BV-2 [13]): 29.2 µM; IC50 [14]: 8.3 µM; inhibition at 5 µM [20]: 36.7%; IC50 [15]: 12 µM; IC50 [16]: 2.5 µM; IC50 [17]: 1.4 µM; IC50 [18]: 49.2 µM; inhibition [21]: 48.8%; inhibition at 25 µM [22]: 53.5% |

Further lines, the compound ahead of its results:

| SMILES | IC50 (BV-2 [4]) [µM] | Activity (BV-2 [1]) | Activity (CD4+ve Th [5]) | Activity [6] [%] | Activity (CD4+ve Th [7]) | Activity [8] [%] | Activity [9] | Activity [10] | Activity [11] [%] | Activity (BV-2 [12]) | further results |
| --- | --- | --- | --- | --- | --- | --- | --- | --- | --- | --- | --- |
| c1ccc2c(c1)[I+]c1ccccc1-2 [DIPHENYLENEIODONIUM] |  |  |  |  |  |  |  |  |  |  | IC50 (BV-2 [13]): 10.2 µM |
| COC(=O)[C@@H](N)CCCNC(=N)N[N+](=O)[O-] [L-NAME] | 36 |  |  |  |  |  |  |  |  |  |  |
| O=c1c(O)c(-c2ccc(O)c(O)c2)oc2cc(O)cc(O)c12 [QUERCETIN] |  |  |  |  |  |  |  |  |  |  | IC50 [14]: 3.1 µM; IC50 [15]: 5.5 µM; IC50 [16]: 4 µM; IC50 [17]: 2.5 µM |
| Cc1c(C)c2c(c(C)c1O)CCC(C)(C(=O)O)O2 (stereo unspecified) [TROLOX] |  |  |  |  |  |  |  |  |  |  | IC50 [18]: 40.5 µM |
